In article PMC4720131 (ACS Chemical Biology, 2015):

Test system: HIV-1 Gag-Pol/Gag (frameshifting)
Assay: Western blot of virion proteins, ratio p160 to p24+p55
Format: cell-based
Conditions: protease inhibitor control
How it was run: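 Virions came from HEK293T producer cells transfected with an NL4-3 proviral vector (nef replaced by GFP, env deleted) plus VSV-G plasmid at 1:0.5. Test compound added 4 h post-transfection, media harvested at 24 h and 0.45-μm filtered. Virion proteins run on SDS-PAGE and blotted with anti-p24 to detect p24, p55 and p160. p160/(p24+p55) ratio taken by scanning densitometry. Indinavir served as protease-inhibitor control.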

## CC(C)(C)NC(=O)[C@@H]1CN(Cc2cccnc2)CCN1C[C@@H](O)C[C@@H](Cc1ccccc1)C(=O)N[C@H]1c2ccccc2C[C@H]1O [Indinavir, indinavir]
  effect on p160 on virion blot (in words): No buildup of p160 was observed
